In ChEMBL document CHEMBL5143543, “Synthesis and evaluation of enantiomers of hydroxychloroquine against SARS-CoV-2 in vitro” (Bioorg Med Chem, 2022):
Activity calls are given as the source filed them. The rule behind the calls is not given here.

Columns and labels:
[1] = Toxicity in mouse assessed as death at 230 mg/kg, po measured after 7 days; format: organism-based; settings: in vivo, 168 h, time 7 day
Outline: (§1)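 Male and female mice (25 g; n = 8 per group; vehicle-control and test groups) were fasted overnight. Compounds were given as sulfate salts in physiological saline, intragastrically at 230 mg/kg twice a day; controls received saline. Survival was followed by day post dosing, in a double-dose acute toxicity assay.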

SARS-CoV-2 [2] = experiment: Antiviral activity against SARS-CoV-2 infected in Vero E6 cells assessed as viral RNA level measured after 48 hrs by RT-PCR analysis; format: functional, organism-based; settings: Severe acute respiratory syndrome coronavirus 2, Vero C1008, 48 h
SARS-CoV-2 [3] = experiment: Antiviral activity against SARS-CoV-2 infected in Vero E6 cells assessed as virus-induced cytopathic effect at 40 uM measured after 48 hrs by CCK-8 assay; format: functional, organism-based; settings: Severe acute respiratory syndrome coronavirus 2
[4] = Toxicity in mouse assessed as death at 230 mg/kg, po measured after 9 days; format: organism-based; settings: in vivo, 216 h, time 9 day; outline: as §1
SARS-CoV-2 [5] = experiment: Antiviral activity against SARS-CoV-2 infected in Vero E6 cells assessed as virus-induced cytopathic effect at 5 uM measured after 48 hrs by CCK-8 assay; format: functional, organism-based; settings: Severe acute respiratory syndrome coronavirus 2
[6] = Toxicity in mouse assessed as death at 230 mg/kg, po measured after 12 days; format: organism-based; settings: in vivo, 288 h, time 12 day; outline: as §1

CCN(CCO)CCCC(C)Nc1ccnc2cc(Cl)ccc12.O=S(=O)(O)O (racemic) [HYDROXYCHLOROQUINE SULFATE]
Activity [1]: Toxic
EC50 (SARS-CoV-2 [2]): 5.09 µM
Activity (SARS-CoV-2 [3]): Active

CCN(CCO)CCC[C@@H](C)Nc1ccnc2cc(Cl)ccc12.O=S(=O)(O)O
EC50 (SARS-CoV-2 [2]): 5.38 µM
Activity [4]: Toxic
Activity (SARS-CoV-2 [3]): Active

CCC(CC)COC(=O)[C@H](C)N[P@](=O)(OC[C@H]1O[C@@](C#N)(c2ccc3c(N)ncnn23)[C@H](O)[C@@H]1O)Oc1ccccc1
Activity (SARS-CoV-2 [5]): Active

CCN(CCO)CCC[C@H](C)Nc1ccnc2cc(Cl)ccc12.O=S(=O)(O)O
Activity [6]: Non-Toxic
EC50 (SARS-CoV-2 [2]): 3.05 µM
Activity (SARS-CoV-2 [3]): Active
